From ChEMBL document CHEMBL5576140, “Computational Design of Pore-Forming Peptides with Potent Antimicrobial and Anticancer Activities” (J Med Chem, 2024)
Activity calls are given as the source filed them. No cut-off for these calls is given here.

Legend:
[1] = test system: Escherichia coli; experiment: Induction of outer membrane permeabilization in Escherichia coli ATCC 11775 measured for 20 mins by NPN uptake assay; assay type: functional, organism-based
[2] = test system: Staphylococcus aureus; experiment: Antimicrobial activity against Staphylococcus aureus NE163 harboring single transposon insertion mutation in aureolysin at 30 uM incubated for 18 hrs relative to control; assay type: functional
In short: (§1)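 CA-MRSA USA300 LAC derivative JE2 and single transposon insertion mutants derived from JE2, each lacking an extracellular protease gene, were exposed to peptides up to 30 μM. The read-out was percent growth inhibition. Peptides were dissolved in PBS, and tests were run in triplicate.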

[3] = test system: Pseudomonas aeruginosa; experiment: Induction of outer membrane permeabilization in Pseudomonas aeruginosa PAO1 measured for 20 mins by NPN uptake assay; assay type: functional, organism-based
In short: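 Outer-membrane permeabilization of Gram-negative bacteria read as rise in fluorescence of the lipophilic dye NPN, which enters only when outer-membrane integrity is compromised. Peptides applied at their MIC against the respective strain; polymyxin B and levofloxacin as reference antibiotics. Triplicates.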

[4] = test system: T-cell line; experiment: Cytotoxicity against human T-lymphocytes assessed as deleterious effect upto 50 uM by flow cytometry; assay type: toxicity, cell-based
In short: (§2)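 Whole blood from a healthy donor treated with peptides up to 50 μM; effect on B and T lymphocytes, granulocytes and monocytes assessed.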

[5] = test system: Monocyte; experiment: Cytotoxicity against human monocytes assessed as deleterious effect upto 50 uM by flow cytometry; assay type: toxicity, cell-based; in short: as §2
[6] = test system: MOLM-13; experiment: Anti-cancer activity against human MOLM-13 cells incubated for 24 hrs by WST assay; assay type: functional, cell-based; settings: MOLM-13, 24 h
[7] = test system: MDA-MB-435; experiment: Anti-cancer activity against human MDA-MB-435 cells incubated for 72 hrs by Cell Titer Glo assay; assay type: functional, cell-based; settings: MDA-MB-435, 72 h
[8] = test system: A498; experiment: Anti-cancer activity against human A498 cells incubated for 72 hrs by Cell Titer Glo assay; assay type: functional, cell-based; settings: A498, 72 h
[9] = test system: K562; experiment: pH-dependent anticancer activity against human K562 cells in DMEM medium at 10 uM incubated for 1 hr; assay type: functional, cell-based
In short: (§3)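 Cells cultured in RPMI, DMEM or PBS, each adjusted to pH 8, 7 or 6, plus one unadjusted (~7.6). Peptide at 10 μM for only 1 h, to limit pH drift from CO₂-bicarbonate buffering. Cell viability read. Controls were melittin, ampicillin and PBS. Two independent repetitions; effects analysed by ANOVA.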

[10] = test system: Mus musculus; experiment: Induction of wound healing activity in immunosuppressed Balb/c mouse excisional dorsal wound infection model infected with Acinetobacter baumannii NCTC 13301 assessed as area of serocellular crust at about 10 mg/kg treated for 7 days once daily measured after 20 days; assay type: functional; settings: time 20 day
[11] = test system: PC-3; experiment: Anti-cancer activity against human PC-3 cells incubated for 72 hrs by Cell Titer Glo assay; assay type: functional, cell-based; settings: PC-3, 72 h
[12] = test system: DU-145; experiment: Anti-cancer activity against human DU-145 cells incubated for 72 hrs by Cell Titer Glo assay; assay type: functional, cell-based; settings: DU-145, 72 h
[13] = Stability in human serum assessed as half life at 10 mg/ml by UPLC-MS analysis; assay type: ADME, cell-free
In short: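 Peptides dissolved in PBS and incubated in 25% human serum. Intact peptide remaining followed over time to at least 6 h; half-life taken as time to 50% stability.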

[14] = Hemolytic activity against human RBC incubated for 1 hr by microplate reader analysis; assay type: toxicity, cell-based, Erythrocyte; settings: red blood cells (erythrocytes)
In short: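 Human red blood cells exposed to peptides up to 50 μM; hemolysis measured, IC50 derived where reached.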

[15] = Toxicity against reconstructed human skin model assessed as tissue viability at 50 uM incubated for 1 hr followed by compound washout measured after 42 hrs by MTT assay; assay type: tissue-based, Skin of body; settings: read-out: Activity
In short: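 Reconstructed human epidermis with stratum corneum, per OECD TG 439 skin irritation guideline. Tissues exposed 1 h to peptide at 50 μM, then 42 h post-treatment incubation. Viability read by MTT. Controls were SDS and melittin.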

[16] = test system: CAKI-1; experiment: Anti-cancer activity against human CAKI-1 cells incubated for 72 hrs by Cell Titer Glo assay; assay type: functional, cell-based; settings: CAKI-1, 72 h
[17] = test system: A549; experiment: Anti-cancer activity against human A549 cells incubated for 72 hrs by Cell Titer Glo assay; assay type: functional, cell-based; settings: A549, 72 h
[18] = test system: Escherichia coli; experiment: Depolarization of cytoplasmic membrane in Escherichia coli ATCC 11775 at MIC measured for 45 mins by DiSC3-(5) dye based assay; assay type: functional, organism-based
In short: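 Bacteria loaded with membrane-potential dye DiSC3-(5), then treated with peptide at its MIC for the respective strain; depolarization read as rise in dye fluorescence; polymyxin B and levofloxacin as reference antibiotics.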

[19] = test system: OVCAR-3; experiment: Anti-cancer activity against human OVCAR-3 cells incubated for 72 hrs by Cell Titer Glo assay; assay type: functional, cell-based; settings: OVCAR-3, 72 h
[20] = test system: MOLT-4; experiment: Anti-cancer activity against human MOLT-4 cells incubated for 72 hrs by Cell Titer Glo assay; assay type: functional, cell-based; settings: MOLT-4, 72 h
[21] = test system: HCT-15; experiment: Anti-cancer activity against human HCT-15 cells incubated for 72 hrs by Cell Titer Glo assay; assay type: functional, cell-based; settings: HCT-15, 72 h
[22] = test system: HL-60; experiment: pH-dependent anticancer activity against human HL-60 cells in PBS medium at 10 uM incubated for 1 hr; assay type: functional, cell-based; in short: as §3
[23] = test system: Mus musculus; experiment: Induction of wound healing activity in immunosuppressed Balb/c mouse excisional dorsal wound infection model infected with Acinetobacter baumannii NCTC 13301 assessed as reduction in wound expansion at about 10 mg/kg treated for 7 days once daily; assay type: functional, organism-based; settings: time 7.0 day
[24] = test system: K562; experiment: Anti-cancer activity against human K562 cells incubated for 72 hrs by Cell Titer Glo assay; assay type: functional, cell-based; settings: K562, 72 h
[25] = Toxicity in neutropenic CD-1 mouse deep thigh infection model infected with Acinetobacter baumannii ATCC 19606 assessed as body weight change at 0.16 mg/kg, ip measured after 4 days; assay type: organism-based; settings: in vivo, 96 h, time 4 day
In short: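 Neutropenic mice infected intramuscularly in the right thigh with 10⁶ cells per mL of A. baumannii ATCC 19606. […] Body weight monitored for toxicity. Euthanasia 4 days post-infection (day 8). n = 6 per group, from three inocula.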

[26] = test system: Staphylococcus aureus; experiment: Antimicrobial activity against Staphylococcus aureus NE1740 harboring single transposon insertion mutation in staphopain A at 30 uM incubated for 18 hrs relative to control; assay type: functional; in short: as §1
[27] = test system: Mus musculus; experiment: Induction of wound healing activity in immunosuppressed Balb/c mouse excisional dorsal wound infection model infected with Acinetobacter baumannii NCTC 13301 assessed as reduction in necrosis of epidermal tissue at wound edges at about 10 mg/kg treated for 7 days once daily; assay type: functional, organism-based; settings: time 7.0 day
[28] = test system: Staphylococcus aureus; experiment: Antimicrobial activity against Staphylococcus aureus NE934 harboring single transposon insertion mutation in staphopain B at 30 uM incubated for 18 hrs relative to control; assay type: functional; in short: as §1
[29] = test system: Acinetobacter baumannii; experiment: Anti-infective activity against Acinetobacter baumannii ATCC 19606 infected in neutropenic CD-1 mouse deep thigh infection model assessed as reduction in bacterial load at 0.16 mg/kg, ip measured after 4 days; assay type: functional, organism-based; settings: time 4.0 day
In short: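 Neutropenic mice infected intramuscularly in right thigh with 10⁶ cells per mL A. baumannii ATCC 19606; single intraperitoneal peptide dose at 10× MIC; bacterial load determined 4 days after treatment (euthanized day 8); n = 6 per group from three inocula; one-way ANOVA with Dunnett's test versus untreated.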

[30] = test system: Mus musculus; experiment: Induction of wound healing activity in immunosuppressed Balb/c mouse excisional dorsal wound infection model infected with Acinetobacter baumannii NCTC 13301 assessed as closed wound at about 10 mg/kg treated for 7 days once daily measured after 20 days; assay type: functional, organism-based; settings: time 20.0 day

Substance: H-KKKKLKKILKKLFQFINQLDNQLQDIKQNK-NH2
- Activity [1]: Active
- inhibition at 30 µM [2]: < 45%
- Activity [3]: Active
- Activity [4]: Non-Toxic
- Activity [5]: Non-Toxic
- IC50 [6]: ≤ 10000 nM
- IC50 [7]: 1000 nM
- IC50 [8]: 1000 nM
- Activity [9]: Active
- Activity [10]: <10 mm2
- IC50 [11]: 1000 nM
- IC50 [12]: 1000 nM
- half-life at 10 mg/ml [13]: > 6 h
- IC50 at 1 h [14]: > 50000 nM
- viability at 1 h, 50 µM [15]: 100%
- IC50 [16]: 1000 nM
- IC50 [17]: 1000 nM
- Activity [18]: Active
- IC50 [19]: 1000 nM
- IC50 [20]: 1000 nM
- IC50 [21]: 1000 nM
- Activity [22]: Active
- Activity [23]: Active
- IC50 [24]: 1000 nM
- Activity [25]: Non-Toxic
- inhibition at 30 µM [26]: < 45%
- Activity [27]: Active
- inhibition at 30 µM [28]: < 45%
- Activity [29]: Active
- Activity [30]: Active
